Results reported in ChEMBL document CHEMBL1132573, “Novel antitumor 2-cyanoaziridine-1-carboxamides” (J Med Chem, 1999).
pIC50: −log10 of the molar value.

Columns and labels:
[1] = system: RPMI-8226; experiment: Inhibition of cell growth in drug resistant 8226 myeloma cell line; format: functional, cell-based; settings: Homo sapiens
[2] = system: RPMI-8226; experiment: Inhibition of cell growth in drug sensitive 8226 myeloma cell line; format: functional, cell-based; settings: Homo sapiens
[3] = system: A549; experiment: Inhibition of cell growth in (A-549) lung cell line; format: functional, cell-based; settings: Homo sapiens
[4] = system: A-375; experiment: Inhibition of cell growth in (A375) melan cell line; format: functional, cell-based; settings: Homo sapiens
[5] = Number of colony forming cells of human gynecologic tumor showing sensitivity among the 4 colony forming cells tested in vitro at compound concentration of 0.2 uM; format: functional
Summary of the method: (§1)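 Fresh human tumor specimens from patients at the Arizona Cancer Center, run in the human tumor cloning (colony-forming) assay by a standard protocol. Read-out was [3H]thymine uptake by tumor-colony-forming cells.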

[6] = Number of colony forming cells of human gynecologic tumor showing sensitivity among the 4 colony forming cells tested in vitro at compound concentration of 2.0 uM; format: functional; summary of the method: as §1
[7] = Number of colony forming cells of human gynecologic tumor showing sensitivity among the 4 colony forming cells tested in vitro at compound concentration of 20 uM; format: functional; summary of the method: as §1
[8] = Number of colony forming cells of human lung tumor showing sensitivity among the 2 colony forming cells tested in vitro at compound concentration of 20 uM; format: functional; summary of the method: as §1
[9] = Number of colony forming cells of human ovary tumor showing sensitivity among the 10 colony forming cells tested in vitro at compound concentration of 0.2 uM; format: functional, Female gonad; summary of the method: as §1
[10] = Number of colony forming cells of human ovary tumor showing sensitivity among the 10 colony forming cells tested in vitro at compound concentration of 20 uM; format: functional, Female gonad; summary of the method: as §1
[11] = Number of colony forming cells of human lung tumor showing sensitivity among the 2 colony forming cells tested in vitro at compound concentration of 0.2 uM; format: functional; summary of the method: as §1
[12] = Number of colony forming cells of human sarcoma tumor showing sensitivity among the 2 colony forming cells tested in vitro at compound concentration of 0.2 uM; format: functional
Summary of the method: (§2)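 Fresh human tumor specimens, obtained from patients at the Arizona Cancer Center, were tested as tumor-colony-forming cells in the human tumor cloning assay. Sensitivity was scored as a 50% or greater decrease in […] uptake by treated colony-forming cells relative to untreated control colony-forming cells. The value is the count of sensitive specimens among those tested.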

[13] = Number of colony forming cells of human sarcoma tumor showing sensitivity among the 8 colony forming cells tested in vitro at compound concentration of 2.0 uM; format: functional; summary of the method: as §2
[14] = Number of colony forming cells of human sarcoma tumor showing sensitivity among the 8 colony forming cells tested in vitro at compound concentration of 20 uM; format: functional; summary of the method: as §2
[15] = Number of colony forming cells of human melanoma tumor showing sensitivity among the 10 colony forming cells tested in vitro at compound concentration of 20 uM; format: functional; summary of the method: as §1
[16] = Number of colony forming cells of human melanoma tumor showing sensitivity among the 5 colony forming cells tested in vitro at compound concentration of 0.2 uM; format: functional; summary of the method: as §1
[17] = system: Breast carcinoma cell; experiment: Number of colony forming cells of human breast tumor showing sensitivity among the 4 colony forming cells tested in vitro at compound concentration of 20 uM; format: functional; summary of the method: as §1
[18] = Number of colony forming cells of human stomach tumor showing sensitivity among the 1 colony forming cells tested in vitro at compound concentration of 2.0 uM; format: functional; summary of the method: as §2
[19] = Number of colony forming cells of human stomach tumor showing sensitivity among the 1 colony forming cells tested in vitro at compound concentration of 20 uM; format: functional; summary of the method: as §2
[20] = Number of colony forming cells of human myeloma tumor showing sensitivity among the 2 colony forming cells tested in vitro at compound concentration of 0.2 uM; format: functional; summary of the method: as §1
[21] = Number of colony forming cells of human myeloma tumor showing sensitivity among the 2 colony forming cells tested in vitro at compound concentration of 2.0 uM; format: functional; summary of the method: as §1
[22] = Number of colony forming cells of human myeloma tumor showing sensitivity among the 2 colony forming cells tested in vitro at compound concentration of 20 uM; format: functional; summary of the method: as §1
[23] = Number of colony forming cells of human ovary tumor showing sensitivity among the 11 colony forming cells tested in vitro at compound concentration of 2.0 uM; format: functional, Female gonad; summary of the method: as §1
[24] = Number of colony forming cells of human stomach tumor showing sensitivity among the 1 colony forming cells tested in vitro at compound concentration of 0.2 uM; format: functional; summary of the method: as §2
[25] = system: Breast carcinoma cell; experiment: Number of colony forming cells of human breast tumor showing sensitivity among the 4 colony forming cells tested in vitro at compound concentration of 0.2 uM; format: functional; summary of the method: as §1
[26] = system: L1210; experiment: Inhibition of cell growth in (L1210 leukemia) MDR cells determined by MTT assay; format: functional, cell-based; settings: Mus musculus
[27] = system: L1210; experiment: Inhibition of cell growth in drug sensitive L1210 leukemia cell line determined by MTT assay; format: functional, cell-based; settings: Mus musculus
[28] = system: MCF7; experiment: Inhibition of cell growth in (MCF7 breast) dox cell line; format: functional, cell-based; settings: Homo sapiens
[29] = system: MCF7; experiment: Inhibition of cell growth in (MCF7 breast) mitox cell line; format: functional, cell-based; settings: Homo sapiens
[30] = system: MCF7; experiment: Inhibition of cell growth in drug sensitive MCF-7 breast cell line; format: functional, cell-based; settings: Homo sapiens
[31] = system: OVCAR-3; experiment: Inhibition of cell growth in (OVCAR-3) ovarian cell line; format: functional, cell-based; settings: Homo sapiens
[32] = system: WiDr; experiment: Inhibition of cell growth in drug resistant WiDr colon cell line; format: functional, cell-based; settings: Homo sapiens
[33] = system: WiDr; experiment: Inhibition of cell growth in drug sensitive WiDr colon cell line; format: functional, cell-based; settings: Homo sapiens
[34] = Number of colony forming cells of human lung tumor showing sensitivity among the 2 colony forming cells tested in vitro at compound concentration of 2.0 uM; format: functional; summary of the method: as §1
[35] = Number of colony forming cells of human melanoma tumor showing sensitivity among the 10 colony forming cells tested in vitro at compound concentration of 2.0 uM; format: functional; summary of the method: as §1
[36] = system: Breast carcinoma cell; experiment: Number of colony forming cells of human breast tumor showing sensitivity among the 4 colony forming cells tested in vitro at compound concentration of 2.0 uM; format: functional; summary of the method: as §1
[37] = Number of colony forming cells of human gynecologic tumor showing sensitivity among the 4 colony forming cells tested in vitro at compound concentration of 0.1 uM; format: functional; summary of the method: as §1
[38] = Number of colony forming cells of human gynecologic tumor showing sensitivity among the 4 colony forming cells tested in vitro at compound concentration of 1.0 uM; format: functional; summary of the method: as §1
[39] = Number of colony forming cells of human gynecologic tumor showing sensitivity among the 4 colony forming cells tested in vitro at compound concentration of 10 uM; format: functional; summary of the method: as §1
[40] = Number of colony forming cells of human lung tumor showing sensitivity among the 2 colony forming cells tested in vitro at compound concentration of 10 uM; format: functional; summary of the method: as §1
[41] = Number of colony forming cells of human lung tumor showing sensitivity among the 2 colony forming cells tested in vitro at compound concentration of 0.1 uM; format: functional; summary of the method: as §1
[42] = Number of colony forming cells of human lung tumor showing sensitivity among the 2 colony forming cells tested in vitro at compound concentration of 1.0 uM; format: functional; summary of the method: as §1
[43] = Number of colony forming cells of human stomach tumor showing sensitivity among the 1 colony forming cells tested in vitro at compound concentration of 10 uM; format: functional; summary of the method: as §2
[44] = Number of colony forming cells of human sarcoma tumor showing sensitivity among the 2 colony forming cells tested in vitro at compound concentration of 0.1 uM; format: functional; summary of the method: as §2
[45] = Number of colony forming cells of human sarcoma tumor showing sensitivity among the 8 colony forming cells tested in vitro at compound concentration of 1.0 uM; format: functional; summary of the method: as §2
[46] = Number of colony forming cells of human sarcoma tumor showing sensitivity among the 8 colony forming cells tested in vitro at compound concentration of 10 uM; format: functional; summary of the method: as §2
[47] = Number of colony forming cells of human melanoma tumor showing sensitivity among the 5 colony forming cells tested in vitro at compound concentration of 0.1 uM; format: functional; summary of the method: as §1
[48] = system: Breast carcinoma cell; experiment: Number of colony forming cells of human breast tumor showing sensitivity among the 4 colony forming cells tested in vitro at compound concentration of 1.0 uM; format: functional; summary of the method: as §1
[49] = system: Breast carcinoma cell; experiment: Number of colony forming cells of human breast tumor showing sensitivity among the 4 colony forming cells tested in vitro at compound concentration of 10 uM; format: functional; summary of the method: as §1
[50] = Number of colony forming cells of human ovary tumor showing sensitivity among the 11 colony forming cells tested in vitro at compound concentration of 1.0 uM; format: functional, Female gonad; summary of the method: as §1
[51] = Number of colony forming cells of human myeloma tumor showing sensitivity among the 3 colony forming cells tested in vitro at compound concentration of 0.1 uM; format: functional; summary of the method: as §1
[52] = Number of colony forming cells of human myeloma tumor showing sensitivity among the 3 colony forming cells tested in vitro at compound concentration of 1.0 uM; format: functional; summary of the method: as §1
[53] = Number of colony forming cells of human melanoma tumor showing sensitivity among the 10 colony forming cells tested in vitro at compound concentration of 1.0 uM; format: functional; summary of the method: as §1
[54] = Number of colony forming cells of human melanoma tumor showing sensitivity among the 10 colony forming cells tested in vitro at compound concentration of 10 uM; format: functional; summary of the method: as §1
[55] = Number of colony forming cells of human ovary tumor showing sensitivity among the 12 colony forming cells tested in vitro at compound concentration of 0.1 uM; format: functional, Female gonad; summary of the method: as §1
[56] = Number of colony forming cells of human ovary tumor showing sensitivity among the 12 colony forming cells tested in vitro at compound concentration of 10 uM; format: functional, Female gonad; summary of the method: as §1
[57] = Number of colony forming cells of human stomach tumor showing sensitivity among the 1 colony forming cells tested in vitro at compound concentration of 0.1 uM; format: functional; summary of the method: as §2
[58] = Number of colony forming cells of human stomach tumor showing sensitivity among the 1 colony forming cells tested in vitro at compound concentration of 1.0 uM; format: functional; summary of the method: as §2
[59] = system: Breast carcinoma cell; experiment: Number of colony forming cells of human breast tumor showing sensitivity among the 4 colony forming cells tested in vitro at compound concentration of 0.1 uM; format: functional; summary of the method: as §1
[60] = Number of colony forming cells of human myeloma tumor showing sensitivity among the 3 colony forming cells tested in vitro at compound concentration of 10 uM; format: functional; summary of the method: as §1

Structure (SMILES): N#CC1CN1C(=O)Nc1ccccc1 (configuration not stated)
- pIC50 [1]: 5.10
- pIC50 [2]: 5.28
- pIC50 [3]: 5.05
- pIC50 [4]: 4.96
- Sensitivity [5]: 0
- Sensitivity [6]: 2
- Sensitivity [7]: 3
- Sensitivity [8]: 2
- Sensitivity [9]: 3
- Sensitivity [10]: 10
- Sensitivity [11]: 0
- Sensitivity [12]: 2
- Sensitivity [13]: 4
- Sensitivity [14]: 5
- Sensitivity [15]: 10
- Sensitivity [16]: 3
- Sensitivity [17]: 3
- Sensitivity [18]: 1
- Sensitivity [19]: 1
- Sensitivity [20]: 2
- Sensitivity [21]: 2
- Sensitivity [22]: 2
- Sensitivity [23]: 10
- Sensitivity [24]: 1
- Sensitivity [25]: 2
- pIC50 [26]: 4.96
- pIC50 [27]: 5.92
- pIC50 [28]: 5.59
- pIC50 [29]: 5.37
- pIC50 [30]: 5.54
- pIC50 [31]: 5.17
- pIC50 [32]: 4.92
- pIC50 [33]: 5.30
- Sensitivity [34]: 1
- Sensitivity [35]: 8
- Sensitivity [36]: 2

Structure (SMILES): N=C1NC(=O)N2CC12 (configuration not stated) [IMEXON]
- pIC50 [2]: 4.77
- pIC50 [3]: < 4.14
- Sensitivity [37]: 0
- Sensitivity [38]: 0
- Sensitivity [39]: 1
- Sensitivity [40]: 2
- Sensitivity [41]: 0
- Sensitivity [42]: 0
- Sensitivity [43]: 1
- Sensitivity [44]: 0
- Sensitivity [45]: 2
- Sensitivity [46]: 5
- Sensitivity [47]: 3
- Sensitivity [48]: 2
- Sensitivity [49]: 3
- Sensitivity [50]: 3
- Sensitivity [51]: 3
- Sensitivity [52]: 3
- Sensitivity [53]: 4
- Sensitivity [54]: 8
- Sensitivity [55]: 4
- Sensitivity [56]: 8
- Sensitivity [57]: 0
- Sensitivity [58]: 0
- Sensitivity [59]: 0
- Sensitivity [60]: 3
- pIC50 [28]: < 4.74
- pIC50 [29]: < 4.74
- pIC50 [30]: < 4.74
- pIC50 [32]: < 4.14
- pIC50 [33]: < 4.14
